pIC50, pKi: −log10 of the molar value. Values after ≈ are worked out from the molar mass of the structure shown. Active and inactive are the calls of the source. The calls are words filed in the database; no cut-off is given here.
Key:
[1] = target: T1, Serine/threonine-protein kinase PAK 4 (Homo sapiens, UniProt O96013); experiment: Binding affinity to N-terminal GST-tagged recombinant human PAK4 kinase domain expressed in Escherichia coli using KKRNRRLSVA as substrate preincubated for 10 mins followed by ATP addition measured after 60 mins by FRET-based Z'Lyte assay
Target sequence in this assay (O96013 whole entry, the tested form may be a part): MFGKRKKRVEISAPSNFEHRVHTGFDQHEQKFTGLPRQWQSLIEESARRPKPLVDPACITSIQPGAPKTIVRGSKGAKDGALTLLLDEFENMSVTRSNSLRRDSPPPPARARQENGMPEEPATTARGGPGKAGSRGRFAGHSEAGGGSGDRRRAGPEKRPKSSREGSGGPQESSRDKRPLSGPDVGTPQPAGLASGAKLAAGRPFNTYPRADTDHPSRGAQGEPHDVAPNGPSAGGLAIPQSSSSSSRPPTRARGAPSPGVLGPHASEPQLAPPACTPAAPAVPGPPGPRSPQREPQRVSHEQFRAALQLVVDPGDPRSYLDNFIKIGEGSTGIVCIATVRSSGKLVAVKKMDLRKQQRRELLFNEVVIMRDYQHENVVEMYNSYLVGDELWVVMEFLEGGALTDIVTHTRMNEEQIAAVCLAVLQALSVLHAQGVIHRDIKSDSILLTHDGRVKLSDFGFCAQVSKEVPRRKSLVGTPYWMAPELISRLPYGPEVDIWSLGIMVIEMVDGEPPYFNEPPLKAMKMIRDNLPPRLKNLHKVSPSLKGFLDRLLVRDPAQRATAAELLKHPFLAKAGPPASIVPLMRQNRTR

[2] = target: Serine/threonine-protein kinase PAK 1 (Homo sapiens, UniProt Q13153); experiment: Binding affinity to N-terminal GST-His-tagged recombinant human PAK1 kinase domain expressed in Escherichia coli BL21 using KKRNRRLSVA as sustrate preincubated for 10 mins followed by ATP addition measured after 60 mins by FRET-based Z'Lyte assay
Chain of Serine/threonine-protein kinase PAK 1 (Q13153 whole entry, the tested form may be a part): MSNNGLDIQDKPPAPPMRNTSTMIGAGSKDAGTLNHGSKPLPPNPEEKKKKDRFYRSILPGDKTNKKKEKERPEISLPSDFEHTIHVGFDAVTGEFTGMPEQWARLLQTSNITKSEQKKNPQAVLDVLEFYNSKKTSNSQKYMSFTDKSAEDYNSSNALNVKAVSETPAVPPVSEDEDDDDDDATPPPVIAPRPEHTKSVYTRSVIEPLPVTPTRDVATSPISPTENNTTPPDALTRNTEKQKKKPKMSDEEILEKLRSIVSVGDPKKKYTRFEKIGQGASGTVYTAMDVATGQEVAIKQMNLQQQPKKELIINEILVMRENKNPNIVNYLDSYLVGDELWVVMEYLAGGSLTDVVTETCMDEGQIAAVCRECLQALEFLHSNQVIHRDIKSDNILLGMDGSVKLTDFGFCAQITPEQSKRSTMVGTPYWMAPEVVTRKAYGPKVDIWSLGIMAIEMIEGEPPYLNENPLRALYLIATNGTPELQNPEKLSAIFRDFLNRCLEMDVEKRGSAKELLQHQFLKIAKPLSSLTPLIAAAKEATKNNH

[3] = target: Mitogen-activated protein kinase kinase kinase 14 (Homo sapiens) (UniProt Q99558); experiment: Inhibition of NIK (unknown origin) at 10 uM
Chain of Mitogen-activated protein kinase kinase kinase 14 (Homo sapiens) (Q99558 whole entry, looked up): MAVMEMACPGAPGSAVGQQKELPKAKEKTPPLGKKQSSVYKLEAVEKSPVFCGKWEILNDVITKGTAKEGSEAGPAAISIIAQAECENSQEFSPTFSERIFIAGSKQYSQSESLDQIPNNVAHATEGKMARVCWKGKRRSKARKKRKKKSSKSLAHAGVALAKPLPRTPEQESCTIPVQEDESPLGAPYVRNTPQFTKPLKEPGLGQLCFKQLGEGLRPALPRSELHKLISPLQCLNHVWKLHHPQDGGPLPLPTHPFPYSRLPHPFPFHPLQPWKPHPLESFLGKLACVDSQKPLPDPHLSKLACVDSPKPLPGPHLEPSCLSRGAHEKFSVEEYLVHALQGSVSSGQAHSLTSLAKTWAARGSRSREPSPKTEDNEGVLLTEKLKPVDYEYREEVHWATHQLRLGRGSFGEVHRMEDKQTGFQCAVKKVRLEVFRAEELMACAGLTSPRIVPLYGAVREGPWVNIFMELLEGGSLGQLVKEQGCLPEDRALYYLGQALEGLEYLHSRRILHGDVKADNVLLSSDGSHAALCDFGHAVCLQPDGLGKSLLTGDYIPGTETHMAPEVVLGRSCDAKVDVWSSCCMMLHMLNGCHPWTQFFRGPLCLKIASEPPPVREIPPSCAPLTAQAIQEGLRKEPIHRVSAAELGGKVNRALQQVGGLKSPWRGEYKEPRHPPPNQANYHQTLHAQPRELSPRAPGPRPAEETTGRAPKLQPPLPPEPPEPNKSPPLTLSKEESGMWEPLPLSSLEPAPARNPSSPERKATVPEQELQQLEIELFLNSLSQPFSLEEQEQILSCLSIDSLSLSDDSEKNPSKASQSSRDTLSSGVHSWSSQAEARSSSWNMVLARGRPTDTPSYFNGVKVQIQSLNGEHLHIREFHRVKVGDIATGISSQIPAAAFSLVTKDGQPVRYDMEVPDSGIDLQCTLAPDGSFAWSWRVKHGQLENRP

[4] = target: Mitogen-activated protein kinase kinase kinase kinase 5 (Homo sapiens) (UniProt Q9Y4K4); experiment: Inhibition of KHS1 (unknown origin) at 10 uM
Chain of Mitogen-activated protein kinase kinase kinase kinase 5 (Homo sapiens) (Q9Y4K4 whole entry, looked up): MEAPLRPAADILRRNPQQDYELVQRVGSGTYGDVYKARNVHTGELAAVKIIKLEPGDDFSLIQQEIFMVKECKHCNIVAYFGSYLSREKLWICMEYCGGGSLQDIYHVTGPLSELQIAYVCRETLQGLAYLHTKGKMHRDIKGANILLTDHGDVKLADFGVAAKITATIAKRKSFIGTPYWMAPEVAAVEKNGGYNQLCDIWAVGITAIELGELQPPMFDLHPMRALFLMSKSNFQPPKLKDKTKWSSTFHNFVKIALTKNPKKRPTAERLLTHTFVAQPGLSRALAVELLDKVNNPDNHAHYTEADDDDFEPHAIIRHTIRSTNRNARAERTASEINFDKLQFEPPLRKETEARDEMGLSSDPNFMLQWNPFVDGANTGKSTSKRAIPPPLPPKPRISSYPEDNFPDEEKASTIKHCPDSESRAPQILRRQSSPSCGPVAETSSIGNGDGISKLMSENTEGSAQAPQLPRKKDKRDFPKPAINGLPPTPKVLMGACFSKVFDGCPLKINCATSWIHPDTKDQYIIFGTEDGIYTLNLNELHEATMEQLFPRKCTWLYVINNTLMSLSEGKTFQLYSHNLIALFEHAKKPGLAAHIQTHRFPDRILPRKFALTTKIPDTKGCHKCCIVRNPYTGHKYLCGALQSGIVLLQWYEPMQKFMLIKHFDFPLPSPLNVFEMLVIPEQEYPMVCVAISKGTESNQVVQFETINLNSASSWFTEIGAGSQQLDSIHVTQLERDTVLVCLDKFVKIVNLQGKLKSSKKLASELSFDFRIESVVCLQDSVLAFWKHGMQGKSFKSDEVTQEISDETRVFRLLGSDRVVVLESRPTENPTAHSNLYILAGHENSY

[5] = target: T1, Serine/threonine-protein kinase PAK 4; details: 10 uM
Target sequence in this assay (O96013 whole entry, looked up, the tested form may be a part): as the sequence (O96013 whole entry, the tested form may be a part) above

[6] = target: Mitogen-activated protein kinase kinase kinase kinase 4 (Homo sapiens) (UniProt O95819); experiment: Inhibition of MAP4K4 (unknown origin) at 10 uM
Chain of Mitogen-activated protein kinase kinase kinase kinase 4 (Homo sapiens) (O95819 2-1239 limits assumed): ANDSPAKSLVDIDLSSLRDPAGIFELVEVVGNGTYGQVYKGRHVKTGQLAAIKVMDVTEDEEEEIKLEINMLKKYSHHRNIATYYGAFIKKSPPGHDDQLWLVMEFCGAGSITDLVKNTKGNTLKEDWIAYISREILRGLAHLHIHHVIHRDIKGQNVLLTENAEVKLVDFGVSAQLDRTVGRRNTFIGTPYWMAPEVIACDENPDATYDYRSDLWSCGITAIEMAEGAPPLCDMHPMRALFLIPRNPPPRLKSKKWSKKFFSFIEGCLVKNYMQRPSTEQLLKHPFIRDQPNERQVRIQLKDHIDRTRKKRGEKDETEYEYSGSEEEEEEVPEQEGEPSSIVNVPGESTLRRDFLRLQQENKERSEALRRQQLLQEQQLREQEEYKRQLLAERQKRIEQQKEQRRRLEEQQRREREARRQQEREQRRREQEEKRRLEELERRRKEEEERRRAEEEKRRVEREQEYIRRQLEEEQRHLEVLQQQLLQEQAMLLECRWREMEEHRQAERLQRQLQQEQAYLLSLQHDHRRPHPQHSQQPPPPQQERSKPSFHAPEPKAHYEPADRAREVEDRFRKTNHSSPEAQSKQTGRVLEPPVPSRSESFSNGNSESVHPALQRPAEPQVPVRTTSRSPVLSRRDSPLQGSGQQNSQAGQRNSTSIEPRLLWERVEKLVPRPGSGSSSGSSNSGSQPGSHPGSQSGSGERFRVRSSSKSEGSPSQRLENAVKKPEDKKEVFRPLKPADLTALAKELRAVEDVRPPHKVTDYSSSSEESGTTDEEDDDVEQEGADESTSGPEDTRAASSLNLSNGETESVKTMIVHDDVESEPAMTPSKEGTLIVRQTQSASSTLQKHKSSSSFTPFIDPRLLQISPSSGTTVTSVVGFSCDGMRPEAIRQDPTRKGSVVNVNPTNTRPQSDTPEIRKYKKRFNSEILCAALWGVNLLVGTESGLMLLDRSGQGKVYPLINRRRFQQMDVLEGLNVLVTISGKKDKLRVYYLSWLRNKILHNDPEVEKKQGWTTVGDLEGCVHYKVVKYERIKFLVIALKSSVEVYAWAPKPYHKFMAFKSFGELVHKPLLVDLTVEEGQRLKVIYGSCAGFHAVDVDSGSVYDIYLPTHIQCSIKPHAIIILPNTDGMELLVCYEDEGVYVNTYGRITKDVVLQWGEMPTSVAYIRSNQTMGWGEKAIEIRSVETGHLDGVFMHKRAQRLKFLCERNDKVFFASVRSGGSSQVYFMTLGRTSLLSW

[7] = target: T2, Tyrosine-protein kinase JAK3 (Homo sapiens) (UniProt P52333); experiment: Inhibition of JAK3 (unknown origin) at 10 uM
T2 sequence (whole entry): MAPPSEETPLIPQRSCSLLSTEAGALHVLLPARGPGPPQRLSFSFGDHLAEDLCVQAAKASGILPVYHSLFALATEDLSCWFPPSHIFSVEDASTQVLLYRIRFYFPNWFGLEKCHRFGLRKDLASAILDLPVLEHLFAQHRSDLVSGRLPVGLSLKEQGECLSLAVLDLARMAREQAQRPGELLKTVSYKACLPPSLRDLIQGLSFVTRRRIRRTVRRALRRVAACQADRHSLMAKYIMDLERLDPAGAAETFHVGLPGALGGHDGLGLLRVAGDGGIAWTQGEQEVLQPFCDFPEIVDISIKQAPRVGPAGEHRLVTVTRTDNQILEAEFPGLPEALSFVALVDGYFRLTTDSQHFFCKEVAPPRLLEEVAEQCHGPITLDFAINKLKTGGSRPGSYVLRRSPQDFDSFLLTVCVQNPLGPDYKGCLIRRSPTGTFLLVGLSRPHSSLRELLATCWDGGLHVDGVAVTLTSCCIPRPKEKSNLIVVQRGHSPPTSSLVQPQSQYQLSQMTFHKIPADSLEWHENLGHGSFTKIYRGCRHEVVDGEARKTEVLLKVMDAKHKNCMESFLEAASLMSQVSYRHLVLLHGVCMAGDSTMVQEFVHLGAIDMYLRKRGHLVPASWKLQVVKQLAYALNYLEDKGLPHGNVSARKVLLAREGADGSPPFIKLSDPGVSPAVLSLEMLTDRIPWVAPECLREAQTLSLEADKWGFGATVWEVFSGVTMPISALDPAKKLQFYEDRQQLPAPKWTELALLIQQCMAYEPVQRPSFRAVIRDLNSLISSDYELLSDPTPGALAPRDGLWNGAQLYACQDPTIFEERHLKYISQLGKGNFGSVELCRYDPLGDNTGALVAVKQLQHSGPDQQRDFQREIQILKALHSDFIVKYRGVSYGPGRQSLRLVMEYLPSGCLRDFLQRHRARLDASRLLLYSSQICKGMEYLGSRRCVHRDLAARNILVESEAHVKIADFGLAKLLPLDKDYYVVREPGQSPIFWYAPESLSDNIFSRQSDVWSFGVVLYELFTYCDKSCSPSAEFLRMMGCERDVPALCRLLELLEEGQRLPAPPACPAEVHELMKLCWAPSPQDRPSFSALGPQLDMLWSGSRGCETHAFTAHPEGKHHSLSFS

[8] = target: Misshapen-like kinase 1 (Homo sapiens) (UniProt Q8N4C8); experiment: Inhibition of MINK1 (unknown origin) at 10 uM
MDA-MB-436 [9] = experiment: Antiinvasive activity against human MDA-MB-436 cells assessed as reduction of wound density after 80 hrs by matrigel assay; assay type: functional, cell-based
MCF-10A [10] = experiment: Cytotoxicity against human MCF10A cells harboring PIK3CA H1047R mutant cells assessed as reduction in cell viability at 50 uM after 24 to 48 hrs by Celltiter-glo luminescence assay; assay type: functional, cell-based
Outline: (§1)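 Cells sparsely plated in 96-well plates and allowed to adhere, then given DMSO or compound (0.1, 1, 10, 50 μM) for 24 and 48 h. Metabolically active cells quantified by CellTiter-Glo luminescence. MDA-MB-436 grown in DMEM/10% FBS; MCF10A PIK3CA (one endogenous H1047R allele) in DMEM/F12 with 5% horse serum, insulin, hydrocortisone.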

[11] = Cytotoxicity against human MDA-MB-436 cells assessed as reduction in cell viability at 10 uM after 24 to 48 hrs by Celltiter-glo luminescence assay; assay type: functional; outline: as §1
[12] = Cytotoxicity against human MCF10A cells harboring PIK3CA H1047R mutant cells assessed as reduction in cell viability at 10 uM after 24 to 48 hrs by Celltiter-glo luminescence assay; assay type: functional, MCF-10A; outline: as §1
[13] = Antimigratory activity in human MDA-MB-436 cells assessed as reduction in wound density at >10 uM after 1 to 24 hrs by wound healing assay; assay type: functional; design: scale not given: the % may be the effect or the level left
Outline: (§2)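 Monolayer of 40 000 cells per well, grown overnight, scratched with WoundMaker, washed twice with warm medium, then given medium with DMSO or compound (0.1, 1, 10, 50 μM). Relative wound density from phase-contrast time-lapse images, collected and quantified every 2 h on IncuCyte.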

[14] = target: T1, Serine/threonine-protein kinase PAK 4; experiment: Inhibition of PAK4 (unknown origin)
Target sequence in this assay (O96013 whole entry, the tested form may be a part): as the sequence (O96013 whole entry, the tested form may be a part) above

MDA-MB-436 [15] = experiment: Antiinvasive activity against human MDA-MB-436 cells assessed as complete wound closure at 0.1 to 50 uM after 80 hrs by matrigel assay; assay type: functional, cell-based
[16] = target: Mitogen-activated protein kinase kinase kinase kinase 4 (Homo sapiens) (UniProt O95819); experiment: Inhibition of MAP4K4 (unknown origin) at 1 uM
[17] = target: T1, Serine/threonine-protein kinase PAK 4; experiment: Inhibition of PAK4 (unknown origin) at 1 uM
Target sequence in this assay (O96013 whole entry, looked up, the tested form may be a part): as the sequence (O96013 whole entry, the tested form may be a part) above

[18] = Thermodynamic solubility of the compound; assay type: physicochemical; details: read-out: Therm_solubility
[19] = Antiinvasive activity against human MCF10A cells harboring PIK3CA H1047R mutant assessed as reduction of wound density at 10 uM after 48 hrs by matrigel assay; assay type: functional, MCF-10A; design: scale not given: the % may be the effect or the level left
[20] = target: T1, Serine/threonine-protein kinase PAK 4; details: 0.1 uM
Target sequence in this assay (O96013 whole entry, looked up, the tested form may be a part): as the sequence (O96013 whole entry, the tested form may be a part) above

[21] = Plasma protein binding in human plasma; assay type: ADME, cell-free; details: read-out: PPB (converted)
Ephrin type-B receptor 1 = target: T3, Ephrin type-B receptor 1 (Homo sapiens, UniProt P54762); experiment: Inhibition of EphB1 (unknown origin)
T3 sequence (P54762 whole entry): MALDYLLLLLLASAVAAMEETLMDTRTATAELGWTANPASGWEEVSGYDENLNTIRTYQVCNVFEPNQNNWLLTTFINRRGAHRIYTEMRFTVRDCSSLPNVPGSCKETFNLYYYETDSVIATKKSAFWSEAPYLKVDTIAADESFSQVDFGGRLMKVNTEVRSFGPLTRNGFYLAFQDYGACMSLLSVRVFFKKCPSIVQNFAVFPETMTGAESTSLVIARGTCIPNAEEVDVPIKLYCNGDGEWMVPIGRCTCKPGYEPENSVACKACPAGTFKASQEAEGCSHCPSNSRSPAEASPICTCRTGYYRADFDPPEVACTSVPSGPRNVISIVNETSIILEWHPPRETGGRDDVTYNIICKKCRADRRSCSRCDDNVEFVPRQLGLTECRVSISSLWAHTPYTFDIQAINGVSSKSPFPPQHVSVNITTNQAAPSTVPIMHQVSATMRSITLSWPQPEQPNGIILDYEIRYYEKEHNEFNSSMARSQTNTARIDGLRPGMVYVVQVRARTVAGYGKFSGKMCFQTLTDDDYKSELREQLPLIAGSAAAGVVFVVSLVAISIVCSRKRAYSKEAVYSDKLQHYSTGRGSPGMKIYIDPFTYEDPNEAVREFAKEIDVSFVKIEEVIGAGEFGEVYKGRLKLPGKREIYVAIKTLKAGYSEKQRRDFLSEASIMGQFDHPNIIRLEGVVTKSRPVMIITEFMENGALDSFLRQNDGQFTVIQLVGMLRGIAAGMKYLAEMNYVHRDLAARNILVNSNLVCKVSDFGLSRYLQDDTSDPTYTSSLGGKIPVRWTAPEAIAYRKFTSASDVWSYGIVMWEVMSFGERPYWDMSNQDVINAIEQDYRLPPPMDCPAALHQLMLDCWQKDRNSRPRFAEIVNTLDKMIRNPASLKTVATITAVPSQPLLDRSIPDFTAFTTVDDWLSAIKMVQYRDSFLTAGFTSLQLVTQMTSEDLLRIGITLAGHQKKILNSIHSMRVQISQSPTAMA

[22] = target: Mitogen-activated protein kinase kinase kinase 14 (Homo sapiens) (UniProt Q99558); experiment: Inhibition of NIK (unknown origin) at 1 uM
[23] = target: Serine/threonine-protein kinase PAK 2 (Homo sapiens, UniProt Q13177); experiment: Inhibition of PAK2 (unknown origin)
MCF-10A [24] = experiment: Antiinvasive activity against human MCF10A cells harboring PIK3CA H1047R mutant assessed as complete wound closure at 0.1 to 50 uM after 40 hrs by matrigel assay; assay type: functional, cell-based
[25] = Apparent permeability across apical to basolateral side in MDCK cells; assay type: ADME, cell-based, Canis lupus familiaris; details: dog
[26] = target: T4, Serine/threonine-protein kinase PAK 6 (Homo sapiens, UniProt Q9NQU5); experiment: Inhibition of PAK6 (unknown origin)
[27] = Kinetic solubility of the compound; assay type: physicochemical; details: read-out: Kinetic_solubility
[28] = target: Mitogen-activated protein kinase kinase kinase kinase 5 (Homo sapiens) (UniProt Q9Y4K4); experiment: Inhibition of KHS1 (unknown origin) at 1 uM
[29] = target: Serine/threonine-protein kinase PAK 3 (Homo sapiens, UniProt O75914); experiment: Inhibition of PAK3 (unknown origin)
[30] = target: T5, Serine/threonine-protein kinase PAK 5 (Homo sapiens, UniProt Q9P286); experiment: Inhibition of PAK5 (unknown origin) at 0.1 uM
[31] = Lipophilicity, log D of the compound at pH 7.4; assay type: physicochemical; details: buffer
[32] = target: Misshapen-like kinase 1 (Homo sapiens) (UniProt Q8N4C8); experiment: Inhibition of MINK1 (unknown origin) at 1 uM
MDA-MB-436 [33] = experiment: Cytotoxicity against human MDA-MB-436 cells assessed as reduction in cell viability at 50 uM after 24 to 48 hrs by Celltiter-glo luminescence assay; assay type: functional, cell-based; outline: as §1
[34] = Antiinvasive activity against human MDA-MB-436 cells assessed as reduction of wound density at 1 uM after 80 hrs by matrigel assay; assay type: functional; design: scale not given: the % may be the effect or the level left
[35] = target: T5, Serine/threonine-protein kinase PAK 5; experiment: Inhibition of PAK5 (unknown origin)
[36] = target: T4, Serine/threonine-protein kinase PAK 6; experiment: Inhibition of PAK6 (unknown origin) at 0.1 uM
[37] = target: T2, Tyrosine-protein kinase JAK3 (Homo sapiens); experiment: Inhibition of JAK3 (unknown origin) at 1 uM
[38] = Antimigratory activity in human MCF10A cells harboring PIK3CA H1047R mutant assessed as reduced wound density at >10 uM after 20 hrs by wound healing assay; assay type: functional, MCF-10A; design: scale not given: the % may be the effect or the level left; outline: as §2

## Cc1nc2ccc(C#C[C@@](C)(O)c3nccs3)cc2n1-c1ncnc(N)n1
[1]
  pKi: 6.22
[2]
  pKi: < 5.35

## COCCNc1nc2ccc(C#CC(C)(C)O)cc2n1-c1ccnc(N)n1
[3]
  inhibition: 84%
[4]
  inhibition: 88%
[1]
  pKi: 6.85
[2]
  pKi: < 5.35
[5]
  inhibition: 97%
[6]
  inhibition: 40%
[7]
  inhibition: 31%
[8]
  inhibition: 32%

## COCCNc1nc2ccc(C#CC3(O)CCCCC3)cc2n1-c1ccnc(N)n1
MDA-MB-436 [9]
  Activity: Dose-dependent effect
MCF-10A [10]
  Activity: Active
[11]
  Activity: 50%
[12]
  Activity: 50%
[13]
  Activity: 50%
[14]
  pIC50: 8.12
MDA-MB-436 [15]
  Activity: inactive
[16]
  inhibition: -4%
[17]
  inhibition: 100%
[18]
  solubility thermodynamic: 6.3 µM (≈ 2.56 µg/mL)
[19]
  Activity: 50%
[20]
  inhibition: > 60%
[21]
  fraction unbound: 0.04
Ephrin type-B receptor 1
  pIC50: < 5.00
[22]
  inhibition: 46%
[23]
  pIC50: 6.01
MCF-10A [24]
  Activity: Active
[25]
  Papp A→B: 22.2 ×10⁻⁶ cm/s
[26]
  pIC50: 7.44
[27]
  solubility kinetic: 30 µM (≈ 12.2 µg/mL)
[28]
  inhibition: 14%
[29]
  pIC50: < 5.00
[30]
  inhibition: > 60%
[31]
  logD: 3.6
[32]
  inhibition: 5%
MDA-MB-436 [33]
  Activity: Active
[34]
  Activity: 50%
[35]
  pIC50: 6.90
[36]
  inhibition: > 60%
[37]
  inhibition: -1%
[38]
  Activity: 50%

## Cc1nc2ccc(C#C[C@@]3(O)C[C@@H]4CC[C@H]3C4)cc2n1-c1ncnc(N)n1 (racemic)
[1]
  pKi: 6.72
[2]
  pKi: < 5.35

## Cc1nc2ccc(C#CC(C)(C)O)cc2n1-c1ncnc(N)n1
[1]
  pKi: 6.30
[16]
  inhibition: 31%
[17]
  inhibition: 34%
[2]
  pKi: 4.82
[22]
  inhibition: 68%
[28]
  inhibition: 81%
[32]
  inhibition: 27%
[37]
  inhibition: 2%

## Cc1nc2ccc(C#CC(C)(O)c3ncccn3)cc2n1-c1ncnc(N)n1 (racemic)
[1]
  pKi: < 5.54
[2]
  pKi: < 5.35

## Cc1cc([C@](C)(O)C#Cc2ccc3nc(C)n(-c4ncnc(N)n4)c3c2)no1
[1]
  pKi: 7.49
[2]
  pKi: < 5.35

## Cc1nc2ccc(C#CC(C)(O)CO)cc2n1-c1ncnc(N)n1 (racemic)
[1]
  pKi: < 5.54
[2]
  pKi: < 5.35

## CC(C)(O)C#Cc1ccc2cnn(-c3cc(N)ncn3)c2c1
[1]
  pKi: 5.89
[2]
  pKi: < 5.35

— ChEMBL document CHEMBL3124809, “Back pocket flexibility provides group II p21-activated kinase (PAK) selectivity for type I 1/2 kinase inhibitors” (J Med Chem, 2014)
